Only some compounds are listed: those with a hit (about 12% of all), similar ones and a draw of the others.
ROMK primary: ROMK potassium channel modulators, primary screen, cell-based, thallium flux, MLSMR library. ATP-sensitive inward rectifier potassium channel 1 (Homo sapiens), P48048. Tet-inducible ROMK, thallium flux fluorescence; actives lie on both sides. B-score at 10 µM. 130,000 compounds, 2% hits. AID 1918, 2009;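 active = signal ratio slope over the read window, or its plate-corrected B-score, at least 3 SD from the plate mean, either direction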;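 note: B-score of the F/F0 ratio slope over 7 to 12 s after thallium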
Diaphorase inh: diaphorase inhibitors and chemical oxidizers, primary screen, counter-screen for diaphorase-coupled primary assays, biochemical, uHTS, resorufin fluorescence; inhibition, % at 20 µM; 190,000 compounds, 0.69% hits; AID 1217, 2008; diaphorase resazurin-to-resorufin fluorescence, NADH, 16 min; bacterial (C. kluyveri) enzyme, not human;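 active = primary screen inhibition at 20 µM above a set limit, cut at about 50% in these data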;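 note: plate controls were DMSO with full reaction for no effect and wells lacking NADH for full effect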
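Benchmarks: positive control wells lacking NADH, neutral wells with DMSO only. System: bacterial diaphorase enzyme (C. kluyveri). Input: 0.14 U/mL diaphorase, enzyme working solution. Detection: resorufin fluorescence, excitation 544 nm, emission 590 nm. Times: 16-min room-temperature incubation before reading.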
Diaph act CS: compounds boosting diaphorase resazurin reduction – biochemical, uHTS, resorufin fluorescence, counter-screen for diaphorase-coupled primary assays, primary screen; Diaphorase/resazurin coupled assay, 16 min; hits give high values; 1 = vehicle wells, 0 = NADH-free wells; activation factor at 20 µM; 190,000 compounds, 0.005% hits; AID 1229, 2008;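 active = diaphorase activity raised at least twofold by the compound at 20 µM; inactive = activation factor below 2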
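Test system: Clostridium kluyveri diaphorase, purified enzyme. Buffer or medium: 50 mM HEPES pH 7.4 buffer plus MgCl2 and Tween 20. Also added: 0.114 mM NADH and 0.1 mM resazurin, final amounts. Dosing: compound 20 µM once, DMSO 1%. Schedule: 16 min enzyme reaction, ambient temperature. Detection: fluorescence of resorufin, 544 nm excitation, 590 nm emission.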
WT yeast gro inh: growth inhibition of WT strain, primary screen, mitochondrial fusion inhibitor project, WT and mutant strains, chemical genetic; mitochondrial fusion phenotypic screen; inhibition, % at 10 µM; 190,000 compounds, 2.1% hits; AID 1362, 2008; in the data active = inhibition above about 58%; tested in S. cerevisiae
L major viab: Leishmania major promastigote growth inhibition, primary screen. Leishmania major promastigotes, resazurin fluorescence viability. inhibition, % at 10 µM. 200,000 compounds, 9% hits; in the data active = inhibition above about 50%;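 note: promastigotes grown with compound for 44 hours at 28 °C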
Cl transport mod: KCC2 cotransporter modulators, thallium flux, primary screen, cell-based, HEK293 KCC2, FluoZin-2 fluorescence, MLSMR; B-score of Tl+ flux slope (higher = more flux/activation; lower = inhibition) at 10 µM; 190,000 compounds, 2.2% hits; KCC2 cells, thallium flux FluoZin-2 fluorescence; Solute carrier family 12 member 5 (Homo sapiens), Q9H2X9;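 active = thallium flux slope and its plate-corrected score both differing from the plate sample mean at a set confidence after two filtering rounds, in either direction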;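 note: slope of fluorescence scaled to starting intensity during 10 to 20 s after thallium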
Target sequence (Q9H2X9 whole entry, looked up): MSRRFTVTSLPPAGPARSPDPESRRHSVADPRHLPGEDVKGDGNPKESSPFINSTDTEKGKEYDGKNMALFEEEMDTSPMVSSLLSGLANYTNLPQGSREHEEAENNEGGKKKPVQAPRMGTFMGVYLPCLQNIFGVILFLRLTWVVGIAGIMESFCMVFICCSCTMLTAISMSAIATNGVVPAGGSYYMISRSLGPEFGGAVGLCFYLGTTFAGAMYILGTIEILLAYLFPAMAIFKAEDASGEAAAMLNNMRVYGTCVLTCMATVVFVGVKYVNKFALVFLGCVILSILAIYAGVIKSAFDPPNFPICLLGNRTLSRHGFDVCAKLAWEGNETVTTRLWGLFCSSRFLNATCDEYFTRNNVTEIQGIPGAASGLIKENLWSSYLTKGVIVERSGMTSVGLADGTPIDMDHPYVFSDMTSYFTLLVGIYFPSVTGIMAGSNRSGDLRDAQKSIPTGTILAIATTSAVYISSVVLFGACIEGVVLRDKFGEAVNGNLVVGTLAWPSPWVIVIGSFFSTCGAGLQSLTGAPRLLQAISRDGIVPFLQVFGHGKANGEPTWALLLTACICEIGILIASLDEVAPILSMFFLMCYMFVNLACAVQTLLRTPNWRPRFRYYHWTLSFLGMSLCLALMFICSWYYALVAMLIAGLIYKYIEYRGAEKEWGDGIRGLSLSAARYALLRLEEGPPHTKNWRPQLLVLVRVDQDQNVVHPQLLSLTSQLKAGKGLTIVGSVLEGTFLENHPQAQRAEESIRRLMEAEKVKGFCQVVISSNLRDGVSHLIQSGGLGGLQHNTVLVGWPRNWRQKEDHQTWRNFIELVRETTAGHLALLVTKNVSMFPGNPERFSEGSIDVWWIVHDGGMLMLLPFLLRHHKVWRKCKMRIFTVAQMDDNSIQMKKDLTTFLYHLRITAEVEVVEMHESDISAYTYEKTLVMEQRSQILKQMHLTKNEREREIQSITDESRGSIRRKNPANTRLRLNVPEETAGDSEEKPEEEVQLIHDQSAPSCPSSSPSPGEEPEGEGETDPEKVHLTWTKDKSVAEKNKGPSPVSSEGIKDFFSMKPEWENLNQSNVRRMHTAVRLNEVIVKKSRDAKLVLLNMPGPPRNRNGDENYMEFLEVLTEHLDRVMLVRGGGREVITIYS
L major 1uM: Leishmania major promastigote growth inhibition, confirmation, 1 µM repeat of primary hits; shares compounds with L major viab; inhibition, % at 1 µM; 1,100 compounds, 13% hits; L. major promastigote growth, resazurin fluorescence, 48 h; AID 1258, 2008;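 active = inhibition above about 50% in both repeat tests, limit read from the data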
An asterisk follows results filed as active.

Results for Cc1nc(-c2cn[nH]c2)c2cc(C)oc2n1 ?
ROMK primary: 0.64; Diaphorase inh: 6; Diaph act CS: 0.9; WT yeast gro inh: -1; L major viab: 62*; Cl transport mod: 0.48; L major 1uM: -8

How did Cc1[nH]n(C(N)=S)c(=O)c1C(c1ccccc1)C(C#N)C#N (centres undefined) do in these assays?
Diaphorase inh: 9; Diaph act CS: 0.9; WT yeast gro inh: 10; L major viab: 5; Cl transport mod: 0.19

How did N=c1c2c(n(Cc3ccccc3)c3c1CCC3)CCC2 do in these assays?
Diaphorase inh: 5; Diaph act CS: 1; WT yeast gro inh: 71*; L major viab: 100*; L major 1uM: 94*

What do the screens show for `O=C(NCc1ccccn1)c1nnc(Cc2ccc(Cl)cc2)o1`?
ROMK primary: -0.013; Diaphorase inh: 2; Diaph act CS: 1; WT yeast gro inh: 11; L major viab: -8; Cl transport mod: 0.15

What do the screens show for `CC(C)C(O)(C#CCN1CCCCC1)c1ccccc1` (centres undefined)?
ROMK primary: -0.071; Diaphorase inh: 9; Diaph act CS: 0.9; WT yeast gro inh: 10; L major viab: 93*; Cl transport mod: -1.2; L major 1uM: 21

What do the screens show for `COc1ccc(C(=O)NC(NC(=O)c2ccc(OC)c(OC)c2)c2ccccc2F)cc1OC`?
ROMK primary: -0.13; Diaphorase inh: -2; Diaph act CS: 1; WT yeast gro inh: 2; L major viab: -3; Cl transport mod: 0.77

What do the screens show for `O=C(Nc1ccc(CN2CCOCC2)cc1)c1cccs1`?
Diaphorase inh: 11; Diaph act CS: 0.9; WT yeast gro inh: 14; L major viab: 96*; Cl transport mod: 1.4; L major 1uM: -11

What do the screens show for `COc1ccc(C)cc1NC(=O)C(CCS(C)(=O)=O)NC(C)=O` (centres undefined)?
Diaphorase inh: -6; Diaph act CS: 1.1; WT yeast gro inh: -17; L major viab: -2

Results for CC(C)c1ccccc1NC(=O)COC(=O)Cc1c[nH]c2ccccc12 ?
ROMK primary: 0.72; Diaphorase inh: 12; Diaph act CS: 0.9; WT yeast gro inh: 13; L major viab: 50*; Cl transport mod: -1.5; L major 1uM: -2

Results for Cc1ccccc1NC(=O)c1ccc(CN(c2ccccc2)S(=O)(=O)c2ccccc2)cc1 ?
ROMK primary: -0.88; Diaphorase inh: 4; Diaph act CS: 1; WT yeast gro inh: -2; L major viab: 28; Cl transport mod: -2

What do the screens show for `Cc1[nH]c2c(Cl)cccc2c(=O)c1CN1CCCC1`?
Diaphorase inh: 7; Diaph act CS: 0.9; WT yeast gro inh: -5; L major viab: 100*; Cl transport mod: 0.97; L major 1uM: 93*

Results for S=C(Nc1ccc(Oc2ccc(NC(=S)NC3CCCCC3)cc2)cc1)NC1CCCCC1 ?
ROMK primary: 0.43; Diaphorase inh: 6; Diaph act CS: 0.9; WT yeast gro inh: -15; L major viab: 58*; Cl transport mod: 0.95; L major 1uM: 3

How did CC(C)c1ccccc1NC(=O)COC(=O)c1c2c(nc3ccccc13)CCN(Cc1ccccc1)C2 do in these assays?
Diaphorase inh: 16; Diaph act CS: 0.8; WT yeast gro inh: 21; L major viab: 46; Cl transport mod: -1.2

Results for CCOc1ccc(N(C(=O)c2cnsn2)C(C(=O)NC2CCCCC2)c2ccncc2)cc1 (centres undefined) ?
ROMK primary: 1; Diaphorase inh: 25; Diaph act CS: 0.8; WT yeast gro inh: 13; L major viab: 76*; Cl transport mod: 1.5; L major 1uM: -11

Results for CCC(C)/C(C)=N/NC(=O)c1ccc(CSc2nc3ccccc3s2)cc1 (centres undefined) ?
Diaphorase inh: 20; Diaph act CS: 0.8; WT yeast gro inh: 20; L major viab: 13; Cl transport mod: 1

How did Cc1ccc(NC(=O)NC(=O)N(C(C)C)S(C)(=O)=O)nc1 do in these assays?
Diaphorase inh: -5; Diaph act CS: 1; WT yeast gro inh: -3; L major viab: 77*; Cl transport mod: 0.55; L major 1uM: -16

Results for Cc1ccc(C2=NN(CC(=O)NCc3ccccn3)C(=O)CC2)cc1 ?
Diaphorase inh: 7; Diaph act CS: 0.9; WT yeast gro inh: -4; L major viab: -3; Cl transport mod: -0.35

How did CCCn1c(-c2ccc(OC)cc2)nc2ccccc21 do in these assays?
Diaphorase inh: 16; Diaph act CS: 0.8; WT yeast gro inh: 32; L major viab: 96*; Cl transport mod: -1.4; L major 1uM: 12

How did Cn1c2ccccc2n2c(=O)c(Cl)c(-c3ccccc3)c(C#N)c12 do in these assays?
ROMK primary: 0.39; Diaphorase inh: 23; Diaph act CS: 0.8; WT yeast gro inh: 18; L major viab: 62*; Cl transport mod: -1.1; L major 1uM: 0

How did Cc1ccc(S(=O)(=O)NNC(=O)C2CCN(Cc3ccccc3)CC2)cc1 do in these assays?
Diaphorase inh: 0; Diaph act CS: 1; WT yeast gro inh: -32; L major viab: 85*; L major 1uM: 4

Results for Cc1cccn2c(=O)c(C=O)c(N3CC(C)OC(C)C3)nc12 (centres undefined) ?
ROMK primary: -0.27; Diaphorase inh: -12; Diaph act CS: 1.1; WT yeast gro inh: 8; L major viab: -4; Cl transport mod: 0.43

How did CCc1cc2c(nc1CC)CCN(CC/C(C)=N/O[C@@H](C)c1cc(-c3c(C)cc(C)cc3C)no1)C2 do in these assays?
ROMK primary: -3.5; Diaphorase inh: -7; Diaph act CS: 1.1; WT yeast gro inh: 36; L major viab: 92*; Cl transport mod: -1.2; L major 1uM: -15

What do the screens show for `CCc1c(C)sc(NC(=O)c2ccco2)c1C(=O)N1CCCCC1`?
Diaphorase inh: 20; Diaph act CS: 0.8; WT yeast gro inh: 14; L major viab: 53*; Cl transport mod: 5.5; L major 1uM: -5

What do the screens show for `CC(C)NC(=S)Nc1ccc2cn[nH]c2c1`?
ROMK primary: 1; Diaphorase inh: 26; Diaph act CS: 0.7; WT yeast gro inh: -4; L major viab: -1; Cl transport mod: 0.064

Source: PubChem BioAssay
